XBP1 UPR activ – activators of adaptive arm of unfolded protein response (XBP1). CHO-XBP1 luciferase reporter, IRE1-XBP1 UPR activation, luminescence; percent of tunicamycin response, DMSO as zero. activation, % at 20 µM. 330,000 tested, 0.33% active. AID 463104;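 active = versus positive control, 20 µM dose yields 30% or more activation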
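incubation = overnight seeding at 37 °C, 6 h compound treatment at 37 °C | assay system = CHO-XBP1 cells stably carrying IRE1-XBP1-driven luciferase reporter | input = 1000 cells per well | detection = luciferase luminescence | dosing = single point, 20 µM final compound, 1% DMSO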
V-ATPase pHluor – regulators of yeast V-ATPase proton transport; S. cerevisiae, pHLuorin cytosolic pH fluorescence; response, % at 10 µM; 350,000 tested, 0.37% active; AID 504577; in the data active = response mostly above about 7.3%, no sharp cut-off; inactive = mostly below about 5.4%; note: actives read high
CHOP UPR activ – apoptotic UPR (CHOP) activation. AID 449763. CHO-CHOP luciferase reporter, luminescence; percent of tunicamycin response over DMSO baseline. activation, % at 10 µM. 330,000 tested, 0.34% active;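 active = at 10 µM dose, activation of 40% or more, normalized to positive control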
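System: CHO CHOP reporter cells. Amount: 500 cells per well. Buffer or medium: F12 medium, 10% FBS. Compound dosing: one dose, 10 µM in 0.5% DMSO. Incubation: 6 h compound exposure at 37 °C after overnight seeding. Technique: Steady-Glo luciferase luminescence. Benchmarks: tunicamycin and DMSO controls.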
Tb MetRS inh – blocks T. brucei methionyl-tRNA synthetase activity; purified T. brucei MetRS, ATP depletion, Kinase-Glo luminescence; inhibition, % at 11.9 µM; 360,000 tested, 0.4% active; AID 624268;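 active = inhibition above a per-plate cutoff of the control wells' mean inhibition plus 3 SD, cut at about 5.5% in these data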
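Test system – parasite MetRS enzyme · Reagent – substrates ATP, L-methionine and bulk Escherichia coli tRNA · Doses – 11.9 µM compound single dose, 0.9% DMSO · Times – 15 min enzyme-compound preincubation, 2 h reaction, 10 min detection, 25 °C · Signal – Kinase-Glo luminescence, ATP depletion format · Controls – DMSO-only wells as low control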
CHOP inhibitor – blocks CHOP induction under ER stress | CHO-K1 CHOP-promoter luciferase, tunicamycin-induced, 15-18 h | inhibition, % at 10 µM | 220,000 tested, 3.8% active;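 active = compounds that reduced the stress-induced luciferase reporter signal by more than about 70% of percent inhibition, limit read from the data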
CHOP confirm – confirmation of CHOP induction inhibitors. shares compounds with CHOP inhibitor. CHO-CHOP promoter luciferase reporter, tunicamycin-induced, luminescence. inhibition, % at 10 µM. 2,100 tested, 45% active. AID 504437;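 active = mean of three repeat readings of reporter signal inhibition above a set limit, cut at about 70% in these data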
CHOP UPR conf – confirmation of apoptotic unfolded protein response (CHOP) activators | shares compounds with CHOP UPR activ | activation, % at 10 µM | CHO-CHOP cells, CHOP-luciferase reporter luminescence; percent of tunicamycin response, DMSO as zero | 1,000 tested, 64% active; in the data active = activation above about 33%
Hits are given with their value; i = inactive; nt = no result shown. Many of the other results were omitted from the sample, so hits are more common in it than they were.

SMILES | XBP1 UPR activ | V-ATPase pHluor | CHOP UPR activ | Tb MetRS inh | CHOP inhibitor | CHOP confirm | CHOP UPR conf
N#CCCN(C(=O)CN1CCN(S(=O)(=O)c2ccc3c(c2)OCCO3)CC1)c1ccc(F)cc1 | i | i | i | i | nt | nt | nt
CCCc1nc2nc(C)c(NS(=O)(=O)c3ccc(C4CCCCC4)cc3)c(=O)n2[nH]1 | i | i | i | i | nt | nt | nt
Cc1ccc(C)c(C(=O)Cn2ncc(Cl)c(Cl)c2=O)c1 | i | i | 86.9 | i | 110.7 | i | 67.3
CC(C)c1nnc(NC(=O)CCS(=O)(=O)c2nc(-c3cccs3)cc(C(F)(F)F)n2)s1 | i | i | 74.1 | i | 107.7 | i | 48.2
Cc1cccc(CNc2ccc(C(CC(N)=O)NC(=O)c3cccc(Br)c3)cc2[N+](=O)[O-])c1 (stereo not drawn) | i | i | i | i | i | nt | nt
O=C(/C=C/c1ccc(-c2ccccc2)o1)c1ccccc1 | i | i | 92.9 | i | 97.6 | i | i
CN(C)c1ccc(CNC(=O)CC[C@H]2O[C@@H](n3cnc4c(NC(=O)c5ccccc5)ncnc43)[C@H](O)[C@@H]2O)cc1 | nt | nt | nt | i | nt | nt | nt
COc1ccc(NCc2cc3cc(OC)ccc3[nH]c2=O)cc1 | i | i | i | i | i | nt | nt
CCOC(=O)COc1ccc(/C=C/[N+](=O)[O-])c(OCC(=O)OCC)c1 | i | i | 358.1 | i | 111.4 | i | i
CC(NC(=O)/C(C#N)=C/c1ccc(Cl)c([N+](=O)[O-])c1)c1ccccc1 (stereo not drawn) | i | nt | 63.4 | nt | 105.3 | 94.0 | i
Cc1ccc2nc3c(cc2c1)c(NC(=O)C(C)(C)C)nn3CC(C)C | i | i | i | i | nt | nt | nt
O=C(Nc1ccc(F)cc1)C(c1ccnc2ccccc12)N1CCN(CC(=O)N2CCCC2)CC1 (stereo not drawn) | nt | nt | nt | i | nt | nt | nt
COc1cc(/C=C(/C#N)c2nc3ccccc3[nH]2)ccc1OCC(=O)Nc1ccccc1C(C)C | i | i | 75.6 | i | 107.5 | 116.3 | 63.9
Cc1ccc(Oc2c(C(N)=O)cc([N+](=O)[O-])cc2[N+](=O)[O-])cc1 | i | i | 64.0 | i | 108.0 | i | i
COc1ccccc1-c1cc(C(F)(F)F)nc(S(=O)(=O)CCCC(=O)NCc2ccc(F)cc2)n1 | i | i | 124.4 | i | 100.5 | i | 271.4
O=C(COc1ccc(/C=N/NC(=O)c2cc3ccccc3o2)cc1Cl)Nc1ccccc1 | i | i | 50.7 | i | 108.0 | i | i
O=C(C#Cc1ccccc1)c1cccc([N+](=O)[O-])c1 | i | i | 292.6 | i | 107.0 | i | 197.2
N#Cc1cc([N+](=O)[O-])c(-n2nnc3ccccc32)c([N+](=O)[O-])c1 | i | i | 121.7 | i | 107.0 | i | 73.8
CCCCC(=O)Nc1sc2c(c1C(=O)OCC)CCC(C=O)=C2Cl | 33.0 | i | 62.8 | i | 116.6 | i | 33.3
C[C@H](CO)N1C[C@H](C)[C@@H](CN(C)C(=O)Nc2ccc(F)cc2)Oc2ncc(-c3ccc(F)cc3)cc2C1=O | nt | i | nt | i | nt | nt | nt
Cc1cccc(Cn2cc(/C=C/[N+](=O)[O-])c3ccccc32)c1 | 52.6 | i | 50.1 | i | 101.9 | i | 217.6
Cc1c(NC(=O)CN2C(=O)NC3(CCCCC3)C2=O)c(=O)n(-c2ccccc2)n1C | i | i | i | i | i | nt | nt
CC(=O)NCCNc1nc2cc(-c3cscc3C)sc2c(=O)n1C | nt | nt | nt | i | nt | nt | nt
Cc1nc(NC2CCCCC2)c2nnn(Cc3ccccc3Cl)c2n1 | i | i | i | i | nt | nt | nt
CCOC(=O)COn1c(=O)c(C)[n+]([O-])c2ccccc21 | i | i | i | i | i | nt | nt
SMILES | XBP1 UPR activ | V-ATPase pHluor | CHOP UPR activ | Tb MetRS inh | CHOP inhibitor | CHOP confirm | CHOP UPR conf
Cc1cccc(C(=O)NC(C)C(=O)NC(c2nc3ccccc3[nH]2)C(C)C)c1 (stereo not drawn) | i | i | i | i | nt | nt | nt
O=C1C(C2=NC(c3ccccn3)C3C(=O)N(c4ccc(OC(F)(F)F)cc4)C(=O)C23)=C(O)c2ccccc21 (stereo not drawn) | i | i | 41.7 | i | 104.8 | 117.4 | i
O=C1C=CC(=O)C(C2=C3C(=O)N(CCc4ccccc4)CC(=O)N3CCC2)=C1 | i | nt | 131.2 | nt | 105.4 | i | 49.4
C/C=C\C(=O)Nc1cccc(C2=NOC3(C2)C[C@@H](C(N)=O)N(C(=O)c2ccc(OC)cc2)C3)c1 (stereo partly drawn) | i | nt | i | nt | i | nt | nt
Cc1cc(C)cc(N2C(=O)CC(Sc3nnnn3-c3ccccc3)C2=O)c1 (stereo not drawn) | i | i | 55.7 | i | 101.7 | i | i
S=C(Nc1ccc(Oc2ccccc2)cc1)NC1CCCC1 | i | i | i | i | i | nt | nt
O=C(CCN1C(=O)C2C3CC(C(Br)C3Br)C2C1=O)OCC(=O)c1cccc([N+](=O)[O-])c1 (stereo not drawn) | i | i | i | i | nt | nt | nt
CCC1CCCCN1S(=O)(=O)c1ccc2c(c1)CCN2C(=O)C1CCC1 (stereo not drawn) | i | i | i | i | i | nt | nt
COc1ccccc1-c1cc(C(F)(F)F)nc(S(C)(=O)=O)n1 | i | i | 135.5 | i | 112.4 | i | 266.5
CC1(C)CC(=O)C(=Cc2cn(-c3ccccc3)nc2-c2ccc(Cl)cc2)C(=O)C1 | i | i | 288.2 | i | 104.7 | i | 220.6
CC(=O)Nc1cccc(NC(=O)CCNC(=O)c2ccc(Cl)cc2)c1 | i | i | i | i | nt | nt | nt
O=C(Cn1ncc(Cl)c(Cl)c1=O)N1CCN(S(=O)(=O)c2ccc3ccccc3c2)CC1 | i | i | 93.9 | i | 98.8 | i | i
O=C(Nc1nc2c(s1)CCc1ccccc1-2)c1cccs1 | i | i | i | i | i | nt | nt
COc1ccc(C2=CC(=O)N(Nc3ccccc3)C2=O)cc1 | i | nt | 47.9 | i | 101.4 | i | 149.4
Cc1ccc(C(=O)c2c(C)oc3c2C(=O)C(=O)c2ccccc2-3)cc1 | i | i | 64.5 | i | 115.2 | i | i
CN1CCN(c2nc3ccccn3c(=O)c2/C=C(\C#N)S(=O)(=O)c2ccc(Cl)cc2)CC1 | i | i | i | i | i | nt | nt
Cc1ccc(Sc2nc(-c3ccccc3)nnc2C(F)(F)F)cc1 | i | i | 40.3 | i | 107.3 | i | 119.6
Cc1ccc(CNc2ccc([N+](=O)[O-])cc2C(N)=O)cc1 | i | i | i | i | nt | nt | nt
CC1(C)CC(=O)C2=C(C1)OC1=C(C(=O)CC(C)(C)C1)C2c1ccc(O)cc1O | i | i | 207.7 | i | nt | i | i
CSc1ccc(-c2nc(CSCC(=O)N3CCOCC3)c(C)o2)cc1 | i | i | i | i | i | nt | nt
S=c1[nH]nc(C2CCCCC2)n1/N=C/c1ccc(Cl)cc1 | i | i | i | i | nt | nt | nt
CCOC(=O)c1c(C)oc2c1c(C(c1cccnc1)N1CCOCC1)c(O)c1ccccc12 (stereo not drawn) | i | i | 70.5 | i | 107.4 | i | 134.3
